Measurements taken from ChEMBL document CHEMBL1154352, “Toll-like receptor 7 selective synthetic oligoribonucleotide agonists: synthesis and structure-activity relationship studies” (J Med Chem, 2009).
The source made the active and inactive calls. No cut-off for these calls is given here.

Assays:
[1] = Metabolic stability in human serum assessed as full length product remaining after 10 mins by HPLC; format: ADME, cell-free; details: read-out: Stability
In short: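 About 0.5 A260 units compound in 1% human serum in PBS, 37 °C; aliquot taken at 10 min, analysed by anion-exchange HPLC for percent intact full-length product.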

Homo sapiens [2] = species on record: Homo sapiens; experiment: Ratio of human TLR7 activity to human TLR8 activity
In short: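 TLR7/TLR8 ratio computed from fold NF-κB (SEAP reporter) activation in HEK293 cells stably expressing human TLR7 versus TLR8, compounds at 50 μg/mL, 18 h exposure; representative of three independent experiments.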

[3] = biological target: T1, Toll-like receptor 9 (Mus musculus) (UniProt Q9EQU3); experiment: Activation of mouse TLR9 expressed in HEK293 assessed as induction of NF-kappaB activity reporter gene assay; format: cell-based
T1 sequence (whole entry): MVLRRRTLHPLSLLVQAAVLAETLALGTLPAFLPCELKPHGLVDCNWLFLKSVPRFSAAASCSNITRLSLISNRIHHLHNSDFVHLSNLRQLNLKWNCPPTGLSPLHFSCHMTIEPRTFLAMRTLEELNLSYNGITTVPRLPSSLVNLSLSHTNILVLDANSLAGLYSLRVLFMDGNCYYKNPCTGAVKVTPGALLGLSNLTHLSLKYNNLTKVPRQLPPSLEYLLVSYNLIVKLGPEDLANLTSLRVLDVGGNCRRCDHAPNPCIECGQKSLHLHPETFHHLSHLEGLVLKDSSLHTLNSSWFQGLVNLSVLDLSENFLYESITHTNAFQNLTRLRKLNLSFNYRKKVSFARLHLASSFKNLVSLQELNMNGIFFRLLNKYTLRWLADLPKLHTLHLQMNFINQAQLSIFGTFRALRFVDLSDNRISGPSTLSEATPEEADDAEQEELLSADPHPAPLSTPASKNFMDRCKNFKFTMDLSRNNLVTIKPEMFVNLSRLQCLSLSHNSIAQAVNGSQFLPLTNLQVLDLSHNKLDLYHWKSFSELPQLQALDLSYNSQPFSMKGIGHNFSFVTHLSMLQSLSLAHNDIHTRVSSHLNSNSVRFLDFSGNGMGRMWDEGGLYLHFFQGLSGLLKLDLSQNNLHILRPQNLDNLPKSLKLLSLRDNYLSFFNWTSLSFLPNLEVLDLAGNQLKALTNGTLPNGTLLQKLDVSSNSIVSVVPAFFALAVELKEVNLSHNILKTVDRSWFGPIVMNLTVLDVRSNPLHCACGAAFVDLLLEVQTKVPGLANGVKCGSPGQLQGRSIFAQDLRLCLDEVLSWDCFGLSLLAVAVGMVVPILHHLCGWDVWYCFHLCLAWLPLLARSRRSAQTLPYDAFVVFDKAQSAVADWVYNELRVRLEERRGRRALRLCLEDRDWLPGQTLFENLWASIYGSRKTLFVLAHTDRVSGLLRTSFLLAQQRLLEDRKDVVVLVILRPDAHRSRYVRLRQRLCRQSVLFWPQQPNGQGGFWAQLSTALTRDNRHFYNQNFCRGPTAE

Splenocyte = experiment: Immunomodulatory activity in C57BL/6 mouse splenocytes bearing TLR7 receptor assessed as IL6 release at 100 ug/ml after 24 hrs by ELISA; format: functional, cell-based
In short: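 C57BL/6 splenocytes in RPMI 1640 with 10% FBS, penicillin/streptomycin, 2 mM L-glutamine, plated at 5 × 10^6 cells/mL; compounds in PBS added, 37 °C for 24 h. Supernatant IL-12 and IL-6 by ELISA; representative of three independent experiments.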

Homo sapiens [4] = species on record: Homo sapiens; experiment: Immunostimulatory activity in human pDC assessed as induction of IFNalpha at 100 ug/ml after 24 hrs; format: functional
In short: (§1)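 Human pDCs plated at 1 × 10^6 cells/mL; compounds in PBS added, 37 °C for 24 h; supernatant cytokines/chemokines by human Luminex multiplex kit.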

PBMC [5] = experiment: Immunomodulatory activity in human PBMC assessed as induction of IL12 at 100 ug/ml after 24 hrs; format: functional, cell-based
In short: (§2)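 Human PBMCs plated at 5 × 10^6 cells/mL; compounds dissolved in PBS added at various concentrations, 37 °C for 24 h. Supernatant cytokines/chemokines quantified with human Luminex multiplex kit.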

PBMC [6] = experiment: Immunomodulatory activity in human PBMC assessed as induction of IL12 at 50 ug/ml after 24 hrs; format: functional, cell-based; in short: as §2
PBMC [7] = experiment: Immunomodulatory activity in human PBMC assessed as induction of TNFalpha at 50 ug/ml after 24 hrs; format: functional, cell-based; in short: as §2
PBMC [8] = experiment: Immunomodulatory activity in human PBMC assessed as induction of IFNalpha at 50 ug/ml after 24 hrs; format: functional, cell-based; in short: as §2
PBMC [9] = experiment: Immunomodulatory activity in human PBMC assessed as induction of MIP1alpha at 50 ug/ml after 24 hrs; format: functional, cell-based; in short: as §2
PBMC [10] = experiment: Immunomodulatory activity in human PBMC assessed as induction of MIP1beta at 50 ug/ml after 24 hrs; format: functional, cell-based; in short: as §2
PBMC [11] = experiment: Immunomodulatory activity in human PBMC assessed as induction of IP10 at 50 ug/ml after 24 hrs; format: functional, cell-based; in short: as §2
PBMC [12] = experiment: Immunomodulatory activity in human PBMC assessed as induction of MCP1 at 50 ug/ml after 24 hrs; format: functional, cell-based; in short: as §2
PBMC [13] = experiment: Immunomodulatory activity in human PBMC assessed as induction of IL6 at 50 ug/ml after 24 hrs; format: functional, cell-based; in short: as §2
PBMC [14] = experiment: Immunomodulatory activity in human PBMC assessed as induction of IL1-beta at 50 ug/ml after 24 hrs; format: functional, cell-based; in short: as §2
Homo sapiens [15] = species on record: Homo sapiens; experiment: Immunostimulatory activity in human pDC assessed as induction of IP10 at 100 ug/ml after 24 hrs; format: functional; in short: as §1
Homo sapiens [16] = species on record: Homo sapiens; experiment: Immunostimulatory activity in human pDC assessed as induction of IL6 at 100 ug/ml after 24 hrs; format: functional; in short: as §1
Homo sapiens [17] = species on record: Homo sapiens; experiment: Immunostimulatory activity in human mDC assessed as induction of IFNalpha at 100 ug/ml after 24 hrs; format: functional
In short: (§3)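 Human mDCs isolated from PBMCs by CD19+ B-cell depletion then BDCA1 positive selection; plated at 1 × 10^6 cells/mL, compounds in PBS, 37 °C for 24 h; supernatant cytokines by human Luminex multiplex. Representative of four independent experiments.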

Homo sapiens [18] = species on record: Homo sapiens; experiment: Immunostimulatory activity in human mDC assessed as induction of IP10 at 100 ug/ml after 24 hrs; format: functional; in short: as §3
Homo sapiens [19] = species on record: Homo sapiens; experiment: Immunostimulatory activity in human mDC assessed as induction of IL12 at 100 ug/ml after 24 hrs; format: functional; in short: as §3
Homo sapiens [20] = species on record: Homo sapiens; experiment: Immunostimulatory activity in human mDC assessed as induction of IL6 at 100 ug/ml after 24 hrs; format: functional; in short: as §3
Homo sapiens [21] = species on record: Homo sapiens; experiment: Immunostimulatory activity in human mDC assessed as induction of TNFalpha at 100 ug/ml after 24 hrs; format: functional; in short: as §3
Mus musculus = experiment: Immunomodulatory activity in C57BL/6 mouse assessed as induction of IL12 release at 25 mg/kg, sc after 2 hrs by ELISA; format: functional, organism-based; set-up: dose 25 mg/kg
In short: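 Female C57BL/6 wild-type mice, 5–8 weeks old, n=3; compounds given subcutaneously at 10 or 25 mg/kg. Retro-orbital blood at 2 h; serum cytokines by mouse Luminex multiplex or IL-12 ELISA.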

SMILES | remaining at 10 min [1] | Ratio (Homo sapiens [2]) | Activity [3] | Activity (Splenocyte) | Activity (Homo sapiens [4]) | Activity (PBMC [5]) | Activity (PBMC [6]) | Activity (PBMC [7]) | Activity (PBMC [8]) | Activity (PBMC [9]) | Activity (PBMC [10]) | Activity (PBMC [11]) | Activity (PBMC [12]) | Activity (PBMC [13]) | Activity (PBMC [14]) | Activity (Homo sapiens [15]) | Activity (Homo sapiens [16]) | Activity (Homo sapiens [17]) | Activity (Homo sapiens [18]) | Activity (Homo sapiens [19]) | further results
Nc1ccn([C@@H]2O[C@H](CO[C@H]3[C@@H](O)[C@H](n4cnc5c(N)ncnc54)O[C@@H]3COP(=O)(S)O[C@H]3[C@@H](O)[C@H](n4ccc5c(=O)[nH]c(N)nc54)O[C@@H]3COP(=O)(S)O[C@H]3[C@@H](O)[C@H](n4ccc(=O)[nH]c4=O)O[C@@H]3COP(=O)(S)O[C@H]3[C@@H](O)[C@H](n4cnc5c(N)ncnc54)O[C@@H]3COP(=O)(S)O[C@H]3[C@@H](O)[C@H](n4ccc5c(=O)[nH]c(N)nc54)O[C@@H]3COP(=O)(S)O[C@H]3[C@@H](O)[C@H](n4ccc(=O)[nH]c4=O)O[C@@H]3CO)[C@@H](OP(=O)(S)OC[C@H]3O[C@@H](n4ccc5c(=O)[nH]c(N)nc54)[C@H](O)[C@@H]3OP(=O)(S)OC[C@H]3O[C@@H](n4cnc5c(N)ncnc54)[C@H](O)[C@@H]3OP(=O)(S)OC[C@H]3O[C@@H](n4ccc(=O)[nH]c4=O)[C@H](O)[C@@H]3OP(=O)(S)OC[C@H]3O[C@@H](n4ccc(=O)[nH]c4=O)[C@H](O)[C@@H]3OP(=O)(S)OCC(O)COP(=O)(S)O[C@H]3[C@@H](O)[C@H](n4ccc(=O)[nH]c4=O)O[C@@H]3COP(=O)(S)O[C@H]3[C@@H](O)[C@H](n4ccc(=O)[nH]c4=O)O[C@@H]3COP(=O)(S)O[C@H]3[C@@H](O)[C@H](n4cnc5c(N)ncnc54)O[C@@H]3COP(=O)(S)O[C@H]3[C@@H](O)[C@H](n4ccc5c(=O)[nH]c(N)nc54)O[C@@H]3COP(=O)(S)O[C@H]3[C@@H](O)[C@H](n4ccc(N)nc4=O)O[C@@H]3CO[C@H]3[C@@H](O)[C@H](n4cnc5c(N)ncnc54)O[C@@H]3COP(=O)(S)O[C@H]3[C@@H](O)[C@H](n4ccc5c(=O)[nH]c(N)nc54)O[C@@H]3COP(=O)(S)O[C@H]3[C@@H](O)[C@H](n4ccc(=O)[nH]c4=O)O[C@@H]3COP(=O)(S)O[C@H]3[C@@H](O)[C@H](n4cnc5c(N)ncnc54)O[C@@H]3COP(=O)(S)O[C@H]3[C@@H](O)[C@H](n4ccc5c(=O)[nH]c(N)nc54)O[C@@H]3COP(=O)(S)O[C@H]3[C@@H](O)[C@H](n4ccc(=O)[nH]c4=O)O[C@@H]3CO)[C@H]2O)c(=O)n1 (stereo partly specified) | 84% | 10.9 | inactive | Active | Active | 102 pg/mL | 434 pg/mL | 68 pg/mL | 131 pg/mL | 5790 pg/mL | 9960 pg/mL | 155 pg/mL | 56000 pg/mL | 2760 pg/mL | 306 pg/mL | Active | Active | Active | Active | Active | Activity (Homo sapiens [20]): Active; Activity (Homo sapiens [21]): Active; Activity (Mus musculus): Active
Nc1ccn([C@@H]2O[C@H](COP(=O)(S)O[C@H]3[C@@H](O)[C@H](n4cnc5c(N)ncnc54)O[C@@H]3CO)[C@@H](OP(=O)(S)OC[C@H]3O[C@@H](n4ccc(=O)[nH]c4=O)[C@H](O)[C@@H]3OP(=O)(S)OC[C@H]3O[C@@H](n4ccc(=O)[nH]c4=O)[C@H](O)[C@@H]3OP(=O)(S)OC[C@H]3O[C@@H](n4ccc5c(=O)[nH]c(N)nc54)[C@H](O)[C@@H]3OP(=O)(S)OC[C@H]3O[C@@H](n4cnc5c(N)ncnc54)[C@H](O)[C@@H]3OP(=O)(S)OC[C@H]3O[C@@H](n4ccc(N)nc4=O)[C@H](O)[C@@H]3OP(=O)(S)OC[C@H]3O[C@@H](n4ccc5c(=O)[nH]c(N)nc54)[C@H](O)[C@@H]3OP(=O)(S)OC[C@H]3O[C@@H](n4cnc5c(N)ncnc54)[C@H](O)[C@@H]3OP(=O)(S)OC[C@H]3O[C@@H](n4ccc(=O)[nH]c4=O)[C@H](O)[C@@H]3OP(=O)(S)OC[C@H]3O[C@@H](n4ccc(=O)[nH]c4=O)[C@H](O)[C@@H]3OP(=O)(S)OCC(O)COP(=O)(S)O[C@H]3[C@@H](O)[C@H](n4ccc(=O)[nH]c4=O)O[C@@H]3COP(=O)(S)O[C@H]3[C@@H](O)[C@H](n4ccc(=O)[nH]c4=O)O[C@@H]3COP(=O)(S)O[C@H]3[C@@H](O)[C@H](n4cnc5c(N)ncnc54)O[C@@H]3COP(=O)(S)O[C@H]3[C@@H](O)[C@H](n4ccc5c(=O)[nH]c(N)nc54)O[C@@H]3COP(=O)(S)O[C@H]3[C@@H](O)[C@H](n4ccc(N)nc4=O)O[C@@H]3COP(=O)(S)O[C@H]3[C@@H](O)[C@H](n4cnc5c(N)ncnc54)O[C@@H]3COP(=O)(S)O[C@H]3[C@@H](O)[C@H](n4ccc5c(=O)[nH]c(N)nc54)O[C@@H]3COP(=O)(S)O[C@H]3[C@@H](O)[C@H](n4ccc(=O)[nH]c4=O)O[C@@H]3COP(=O)(S)O[C@H]3[C@@H](O)[C@H](n4ccc(=O)[nH]c4=O)O[C@@H]3COP(=O)(S)O[C@H]3[C@@H](O)[C@H](n4ccc(N)nc4=O)O[C@@H]3COP(=O)(S)O[C@H]3[C@@H](O)[C@H](n4cnc5c(N)ncnc54)O[C@@H]3CO)[C@H]2O)c(=O)n1 (stereo partly specified) | 86% | 7.9 | inactive | Active | Active | 394 pg/mL | 360 pg/mL | 174 pg/mL | 106 pg/mL | 3620 pg/mL | 7330 pg/mL | 199 pg/mL | 49100 pg/mL | 2380 pg/mL | 218 pg/mL | Active | Active | Active | Active | Active | Activity (Homo sapiens [20]): Active; Activity (Homo sapiens [21]): Active; Activity (Mus musculus): Active
